# Source: PubChem
# Shown are actives, neighbours in structure and some others; about 4% of the full set was active somewhere.
# GPR7 antagonist = antagonists of human GPR7 (neuropeptides B/W receptor 1) | P48145 | GPR7-expressing cells, fluorescence antagonist assay | inhibition, % at 4.4 µM | 290,000 tested, 1.1% active | AID 1861; in the data active = inhibition above about 16%, passing the limit was not always enough;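 note: cells stimulated with the agonist NPW; 0% = agonist with vehicle and 100% = vehicle without agonist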
# MPTP block = inhibitors of mitochondrial permeability transition pore; inhibition, % at 10 µM; isolated mouse mitochondria, Ca2+ swelling absorbance, 30 min; 360,000 tested, 1.4% active; AID 602449;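 active = inhibition of 50% or more, scaled per plate between neutral and stimulator controls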;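 note: 0% = DMSO wells given calcium and 100% = 1 mM EGTA wells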
# TAAR1 agonist = agonists of human TAAR1. 360,000 tested, 0.99% active. Q96RJ0. activation, % at 3 µM. CHO RD-HGA16 TAAR1, Fluo-8 calcium fluorescence; vehicle wells 0%, saturating PEA agonist 100%. AID 624467;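 active = activation above the mean activation of all test compounds in the run plus 3 SD, cut at about 38% in these data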
#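 System: CHO RD-HGA16 cells carrying human TAAR1 plus Gα16; Incubation: 17-24 h seeding, 75 min 37 °C dye, 30 min RT; Measured by: Fluo-8 fluorescence, 5 s baseline then 140 s kinetic read; Control set: DMSO and PEA EC100; Replication: single well for each compound.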
# TAAR1 antag = human TAAR1 antagonism; inhibition, % at 3 µM; 360,000 tested, 1.5% active; Q96RJ0; CHO RD-HGA16 TAAR1, Fluo-8 calcium fluorescence, antagonist;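 active = inhibition above a per-plate cutoff, the mean inhibition of test compounds on that plate plus 3 SD, cut at about 49% in these data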;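 note: 0% = DMSO plus EC80 beta-PEA response and 100% = DMSO alone without agonist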
#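 Test system: hTAAR1-expressing CHO RD-HGA16 cells, Gα16-coupled; Probe or stimulus: EC80 β-phenethylamine stimulus; Compound dosing: single nominal final test compound concentration of 3 µM; Timing: 140 s kinetic read after compound, 140 s after agonist; Signal: Fluo-8 calcium-sensitive fluorescence; Measure: % inhibition of agonist calcium response; Controls: DMSO and EC80 PEA controls.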
# DAGLB inhibitor = diacylglycerol lipase beta (human) inhibition. AID 504411. inhibition, % at 5.17 µM. 340,000 tested, 0.059% active. HEK293T DAGLB membrane lysate, EnzChek fluorogenic substrate; in the data active = inhibition above about 34%;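 note: 0% = enzyme with vehicle and 100% = wells lacking enzyme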
# Target sequence (Q8NCG7 whole entry, looked up): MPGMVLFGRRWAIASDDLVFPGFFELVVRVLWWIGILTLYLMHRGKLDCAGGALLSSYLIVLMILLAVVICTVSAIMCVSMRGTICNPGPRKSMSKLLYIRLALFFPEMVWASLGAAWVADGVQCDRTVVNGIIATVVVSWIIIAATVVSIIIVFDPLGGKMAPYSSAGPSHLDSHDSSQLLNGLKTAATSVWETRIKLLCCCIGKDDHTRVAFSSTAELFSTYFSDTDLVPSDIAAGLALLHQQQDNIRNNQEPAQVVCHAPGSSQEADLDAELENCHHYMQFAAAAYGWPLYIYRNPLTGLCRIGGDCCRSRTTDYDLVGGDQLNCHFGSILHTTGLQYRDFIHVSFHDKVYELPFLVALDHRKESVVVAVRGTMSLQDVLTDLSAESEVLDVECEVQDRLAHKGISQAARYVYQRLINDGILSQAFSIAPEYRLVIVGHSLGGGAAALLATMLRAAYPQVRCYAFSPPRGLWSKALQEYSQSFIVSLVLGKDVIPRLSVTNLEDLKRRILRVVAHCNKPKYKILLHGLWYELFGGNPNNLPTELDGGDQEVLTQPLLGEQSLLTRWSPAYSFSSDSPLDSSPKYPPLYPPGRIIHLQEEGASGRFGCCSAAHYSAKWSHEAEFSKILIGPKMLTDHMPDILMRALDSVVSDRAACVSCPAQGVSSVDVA
# nonsel antag count = counter-screen for TAAR1 antagonists: nonselective antagonists. shares compounds with TAAR1 antag. counterscreen cell line, calcium fluorescence, antagonist mode. inhibition, % at 3 µM. 2,400 tested, 77% active. AID 651780; in the data active = inhibition above about 22%;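 note: CHO-Ga16 host cells stimulated with ATP at an EC80 level; 0% = agonist EC80 plus vehicle and 100% = vehicle without agonist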
# TAAR1 antag conf = human TAAR1 antagonism, confirmed; 2,400 tested, 40% active; AID 651785; inhibition, % at 3 µM; shares compounds with TAAR1 antag; TAAR1-expressing cells, fluorescence antagonist read-out; in the data active = inhibition above about 49%;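 note: CHO-Ga16 host cells challenged with agonist PEA near its EC80; 0% = agonist at EC80 plus vehicle and 100% = vehicle with no agonist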
# Ga16 ag counter = nonselective Ga16 agonism, counter-screen | activation, % at 3 µM | 2,400 tested, 18% active | AID 651953 | shares compounds with TAAR1 antag | Ga16-expressing cells, calcium fluorescence, agonist counterscreen; in the data active = activation above about 12%;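 note: 0% = vehicle wells and 100% = saturating stimulus response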
# TAAR1 ag counter = counter-screen for human TAAR1 antagonists: TAAR1 agonists | activation, % at 3 µM | hTAAR1 cell line, fluorescence activation, agonist mode | 2,400 tested, 2% active | shares compounds with TAAR1 antag; in the data active = activation above about 37%;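 note: CHO cells stably expressing TAAR1 with calcium dye readout; 0% = DMSO vehicle and 100% = full agonist response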
# * = called active by the depositor; . = no result shown.
SMILES,GPR7 antagonist,MPTP block,TAAR1 agonist,TAAR1 antag,DAGLB inhibitor,nonsel antag count,TAAR1 antag conf,Ga16 ag counter,TAAR1 ag counter
C=CCn1c(O)c(CN2CCCCC2)c(C)c(C#N)c1=O,-10,-4,17,-26,2,.,.,.,.
CCC(C)Sc1cccc(-c2nc3ccc(C)cn3c2NCc2ccccc2)c1 (centres undefined),.,47,13,91*,-13,45*,76*,9,12
CN(C)Cc1c(C(C)(C)O)[nH]c2cc(F)ccc12,.,.,0,1,.,.,.,.,.
CCN(CC(=O)Nc1cccc(C(C)=O)c1)S(=O)(=O)c1ccc(OC)cc1,-18,-2,5,1,1,.,.,.,.
CCCCS(=O)(=O)N1CCCc2nc(-c3ccc(OC)cc3)ccc21,.,.,2,49*,.,32*,35,6,5
CC(=O)N1CC2(CC(c3ccc(Cl)cc3Cl)=NO2)CN1c1cccc(Cl)c1 (centres undefined),.,1,1,17,-3,.,.,.,.
COc1ccc(/C=N/NC(=O)c2nc(-c3ccccc3)cc(-c3ccccc3)n2)cc1,20,-10,16,56*,-5,25*,42,5,4
COc1ccc(/C=N/NC(=O)c2nc(-c3ccccc3)cc(-c3ccccc3)n2)cc1O,-11,-2,11,63*,2,35*,53*,6,4
COc1ccc(C(=O)N2N=C(c3ccc(NS(C)(=O)=O)cc3)CC2c2cccs2)cc1 (centres undefined),-11,1,16,59*,-1,30*,45,10,11
O=c1cc(S(=O)(=O)Cc2ccccc2)[nH]c(=O)[nH]1,.,1,1,6,-2,.,.,.,.
O=C(Cc1ccccc1)Nc1scc(-c2ccccc2)c1C(=O)N1CCOCC1,7,-1,.,.,0,.,.,.,.
Cc1cccc(-n2cc(-c3ccccc3)c3c(N4CCOCC4)ncnc32)c1,-15,1,4,60*,-8,27*,45,5,6
CCN1C(c2ccccc2)C(C)C(=O)C(C)C1c1ccccc1 (centres undefined),-1,-3,0,52*,-9,13,-6,-1,-5
Nc1ncnc2nc(N3CCN(C(=O)c4ccccc4)CC3)[nH]c12,-3,-2,-6,102*,-2,6,4,4,4
O=C(CCCC(=O)NN=Cc1ccccc1Cl)NN=Cc1ccccc1Cl,.,0,1,51*,1,20,27,1,1
CN(C)S(=O)(=O)c1ccc(C(=O)Nc2nc(-c3cccs3)cs2)cc1,1,-2,8,54*,-5,33*,37,12*,9
CCCNc1cc(=O)n(C)c(=O)n1C,-6,0,0,-2,-1,.,.,.,.
Clc1ccc(N2O[C@H]3C=C[C@@H]2C3)nc1,.,1,.,.,.,.,.,.,.
C=CCN1C[C@H](COC(=O)c2cccc(OC)c2)Oc2cccc(F)c2S1(=O)=O,.,.,9,79*,.,41*,56*,12*,9
CC(C)N1CCN(c2ccc(OC[C@H]3CO[C@](Cn4cncn4)(c4ccc(Cl)cc4Cl)O3)cc2)CC1,.,5,29,70*,1,32*,49*,15*,14
CCN(CC)CCN(C(=O)/C=C/c1cccs1)c1nc2ccc(C)cc2s1,5,11,1,6,-8,.,.,.,.
c1ccc(C[C@H]2CN=C(Nc3ccccc3)N2CC2CCCC2)cc1,.,1,8,-11,.,.,.,.,.
C=CCC[C@@H](Cc1ccc(F)cc1)C(=O)OC[C@H](Cc1c[nH]c2ccccc12)NC(=O)[C@H](CC=C)CC(=O)NCCO,.,1,22,75*,1,30*,42,7,7
OC(COc1ccccc1F)CN1CCC(Cc2ccccc2)CC1 (centres undefined),-15,2,4,-2,-2,.,.,.,.
CC(C)(C)NC(=O)CSc1nc2ccc(NC(=O)CSc3nnnn3Cc3ccccc3)cc2s1,-2,10,15,49*,-3,36*,26,10,5
SMILES,GPR7 antagonist,MPTP block,TAAR1 agonist,TAAR1 antag,DAGLB inhibitor,nonsel antag count,TAAR1 antag conf,Ga16 ag counter,TAAR1 ag counter
CN(C)c1ccc(-c2nnc(-c3ccccc3F)o2)cc1,2,1,1,1,-18,.,.,.,.
CCOC(=O)c1sc(NC(=O)C(CC)OC(=O)C(CC(C)C)NC(=O)c2ccccc2)nc1C (centres undefined),-4,1,11,65*,-5,39*,57*,7,4
CCOC(=O)C1=C(COC(=O)/C=C/c2cccc(OC)c2OC)NC(=O)NC1C (centres undefined),-18,1,19,73*,0,25*,52*,12*,20
O=C(Cc1c[nH]c2ccccc12)Nc1ccc(Nc2cccnc2)c(-c2ccc(F)c(F)c2)c1,.,.,23,87*,.,42*,65*,14*,17
CCc1cc(Cn2nc(-c3ccccc3)cc2C(=O)NCCOC)on1,.,0,13,-3,1,.,.,.,.
Cc1ccc(N)cc1NC(=O)CN1CCOCC1,-10,0,-1,11,-2,.,.,.,.
Cc1c(NC(=O)c2cc(-c3ccccc3)nc3ccccc23)c(=O)n(-c2ccccc2)n1C,.,0,14,59*,2,28*,50*,10,10
C[C@H](NC(=O)c1[nH]cnc1C(=O)Nc1ccc(CNC(=O)OC(C)(C)C)cc1)C(=O)OCc1ccccc1,.,0,14,67*,-1,34*,52*,5,9
COCCNC(=S)N(C)[C@H]1C[C@H]2c3[nH]c4c(-c5ccc6c(c5)OCO6)cccc4c3CCN2C(=O)[C@H]1[C@H](C)O,.,.,15,62*,.,29*,45,4,8
CCCc1cc(=O)[nH]c(SCc2cc(C(=O)OC)c(C)o2)n1,-2,3,16,-14,1,.,.,.,.
COc1ccc(CCNC(=O)COc2cccc(-n3cnnn3)c2)cc1,.,-1,2,1,1,.,.,.,.
Clc1cccc(-c2nc(NCCN3CCOCC3)c3ccccc3n2)c1,7,-2,17,64*,-3,32*,55*,16*,16
Cc1cc(C(=O)CSc2nc(N)cc(=O)[nH]2)c(C)n1CC1CCCO1 (centres undefined),.,0,9,-29,1,.,.,.,.
